Measurements taken from ChEMBL document CHEMBL3286131, “Design, synthesis and systematic evaluation of cytotoxic 3-heteroarylisoquinolinamines as topoisomerases inhibitors” (Eur J Med Chem, 2014).
Where “and” joins values, the source holds several entries; their conditions need not be identical. Identical values can stand only once.

What was measured:
[1] = molecular target: T1, DNA topoisomerase 1 (Homo sapiens) (UniProt P11387); assay: Inhibition of recombinant human DNA topoisomerase-1-mediated relaxation of supercoiled DNA pBR322 at 100 uM after 7 hrs using ethidium bromide staining by agarose gel electrophoresis analysis
T1 sequence (whole entry): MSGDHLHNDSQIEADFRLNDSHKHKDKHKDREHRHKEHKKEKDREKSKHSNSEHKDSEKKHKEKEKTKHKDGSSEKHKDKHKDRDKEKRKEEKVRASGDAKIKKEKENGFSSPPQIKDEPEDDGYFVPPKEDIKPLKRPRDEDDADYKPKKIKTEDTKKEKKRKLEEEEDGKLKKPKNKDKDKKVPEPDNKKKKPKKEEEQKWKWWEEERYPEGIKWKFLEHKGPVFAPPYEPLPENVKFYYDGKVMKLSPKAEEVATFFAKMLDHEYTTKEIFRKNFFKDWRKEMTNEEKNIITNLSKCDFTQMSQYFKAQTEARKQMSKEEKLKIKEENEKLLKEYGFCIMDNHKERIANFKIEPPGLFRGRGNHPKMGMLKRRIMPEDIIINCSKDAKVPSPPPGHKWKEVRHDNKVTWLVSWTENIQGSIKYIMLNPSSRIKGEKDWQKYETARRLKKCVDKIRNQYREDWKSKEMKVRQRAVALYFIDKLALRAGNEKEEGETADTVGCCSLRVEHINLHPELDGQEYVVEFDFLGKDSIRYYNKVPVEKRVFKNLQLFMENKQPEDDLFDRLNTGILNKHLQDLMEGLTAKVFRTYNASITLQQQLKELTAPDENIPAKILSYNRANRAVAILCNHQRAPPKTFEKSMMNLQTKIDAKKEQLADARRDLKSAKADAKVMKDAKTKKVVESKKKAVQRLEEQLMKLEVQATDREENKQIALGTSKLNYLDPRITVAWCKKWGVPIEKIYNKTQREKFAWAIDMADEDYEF
In short: (§1)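 pBR322 (100 ng) incubated with recombinant human topo I (0.4 units) ± compound for 30 min at 37 °C. Buffer: 10 mM Tris-HCl pH 7.9, 150 mM NaCl, 0.1% BSA, 1 mM spermidine, 5% glycerol. Quenched with sarcosyl stop solution. 1% agarose gel run at 15 V for 7 h in TAE, ethidium bromide stain, supercoiled DNA quantified under UV.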

[2] = molecular target: DNA topoisomerase 2-alpha (Homo sapiens) (UniProt P11388); assay: Inhibition of human DNA topoisomerase-2a-mediated relaxation of supercoiled DNA pBR322 at 100 uM after 4 hrs using ethidium bromide staining by agarose gel electrophoresis analysis
In short: (§2)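 Supercoiled pBR322 (200 ng) incubated with human topo IIα (1 unit) ± compound for 30 min at 30 °C. Buffer: 10 mM Tris-HCl pH 7.9, 50 mM NaCl, 50 mM KCl, 5 mM MgCl2, 1 mM EDTA, 1 mM ATP, BSA. Stopped with EDTA. 1% agarose gel run at 25 V for 4 h in TAE, ethidium bromide stain, supercoiled DNA quantified by UV imaging.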

[3] = molecular target: DNA topoisomerase 2-alpha (Homo sapiens) (UniProt P11388); assay: Inhibition of human DNA topoisomerase-2a-mediated relaxation of supercoiled DNA pBR322 at 20 uM after 4 hrs using ethidium bromide staining by agarose gel electrophoresis analysis; in short: as §2
[4] = Cytotoxicity against human MCF10A cells after 2 days; type: cell-based, MCF-10A; conditions: Homo sapiens, MCF-10A, 48 h
In short: (§3)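 Cells seeded at 2-4 × 10^4 per well in medium with 10% FBS and incubated overnight at 37 °C, 5% CO2. Graded compound concentrations added on day 2. CCK-8 reagent added on day 4 for a further 4 h, absorbance read at 450 nm. IC50 from a four-parameter logistic fit; mean ± S.D. of three experiments run in triplicate.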

[5] = test system: DU-145; assay: Cytotoxicity against human DU145 cells after 2 days; type: functional, cell-based; conditions: Homo sapiens, DU-145, 48 h; in short: as §3
[6] = test system: T47D; assay: Cytotoxicity against human T47D cells after 2 days; type: functional, cell-based; conditions: Homo sapiens, T47D, 48 h; in short: as §3
[7] = Cytotoxicity against human HCT15 cells after 2 days; type: functional, cell-based, HCT-15; conditions: Homo sapiens, HCT-15, 48 h; in short: as §3
[8] = molecular target: T1, DNA topoisomerase 1 (Homo sapiens); assay: Inhibition of recombinant human DNA topoisomerase-1-mediated relaxation of supercoiled DNA pBR322 at 20 uM after 7 hrs using ethidium bromide staining by agarose gel electrophoresis analysis; in short: as §1
[9] = test system: HeLa; assay: Cell cycle arrest in human HeLa cells assessed as accumulation at sub-G0/G1 phase after 24 hrs using […] by flow cytometry analysis relative to control; type: functional, cell-based
In short: (§4)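 HeLa cells exposed to graded compound concentrations for 24 h, harvested by centrifugation, PBS-washed twice, fixed overnight on ice in 70% ethanol. Stained with 10 μg/mL propidium iodide plus 0.5 mg/mL RNase and 0.1% Triton X-100 in PBS, 30 min at 37 °C in the dark. Flow cytometry gates: sub-G0/G1, G0/G1, S, G2/M.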

[10] = test system: HeLa; assay: Cell cycle arrest in human HeLa cells assessed as accumulation at G2/M phase phase after 24 hrs using […] by flow cytometry analysis relative to control; type: functional, cell-based; in short: as §4

Chain of DNA topoisomerase 2-alpha (Homo sapiens) (P11388 whole entry): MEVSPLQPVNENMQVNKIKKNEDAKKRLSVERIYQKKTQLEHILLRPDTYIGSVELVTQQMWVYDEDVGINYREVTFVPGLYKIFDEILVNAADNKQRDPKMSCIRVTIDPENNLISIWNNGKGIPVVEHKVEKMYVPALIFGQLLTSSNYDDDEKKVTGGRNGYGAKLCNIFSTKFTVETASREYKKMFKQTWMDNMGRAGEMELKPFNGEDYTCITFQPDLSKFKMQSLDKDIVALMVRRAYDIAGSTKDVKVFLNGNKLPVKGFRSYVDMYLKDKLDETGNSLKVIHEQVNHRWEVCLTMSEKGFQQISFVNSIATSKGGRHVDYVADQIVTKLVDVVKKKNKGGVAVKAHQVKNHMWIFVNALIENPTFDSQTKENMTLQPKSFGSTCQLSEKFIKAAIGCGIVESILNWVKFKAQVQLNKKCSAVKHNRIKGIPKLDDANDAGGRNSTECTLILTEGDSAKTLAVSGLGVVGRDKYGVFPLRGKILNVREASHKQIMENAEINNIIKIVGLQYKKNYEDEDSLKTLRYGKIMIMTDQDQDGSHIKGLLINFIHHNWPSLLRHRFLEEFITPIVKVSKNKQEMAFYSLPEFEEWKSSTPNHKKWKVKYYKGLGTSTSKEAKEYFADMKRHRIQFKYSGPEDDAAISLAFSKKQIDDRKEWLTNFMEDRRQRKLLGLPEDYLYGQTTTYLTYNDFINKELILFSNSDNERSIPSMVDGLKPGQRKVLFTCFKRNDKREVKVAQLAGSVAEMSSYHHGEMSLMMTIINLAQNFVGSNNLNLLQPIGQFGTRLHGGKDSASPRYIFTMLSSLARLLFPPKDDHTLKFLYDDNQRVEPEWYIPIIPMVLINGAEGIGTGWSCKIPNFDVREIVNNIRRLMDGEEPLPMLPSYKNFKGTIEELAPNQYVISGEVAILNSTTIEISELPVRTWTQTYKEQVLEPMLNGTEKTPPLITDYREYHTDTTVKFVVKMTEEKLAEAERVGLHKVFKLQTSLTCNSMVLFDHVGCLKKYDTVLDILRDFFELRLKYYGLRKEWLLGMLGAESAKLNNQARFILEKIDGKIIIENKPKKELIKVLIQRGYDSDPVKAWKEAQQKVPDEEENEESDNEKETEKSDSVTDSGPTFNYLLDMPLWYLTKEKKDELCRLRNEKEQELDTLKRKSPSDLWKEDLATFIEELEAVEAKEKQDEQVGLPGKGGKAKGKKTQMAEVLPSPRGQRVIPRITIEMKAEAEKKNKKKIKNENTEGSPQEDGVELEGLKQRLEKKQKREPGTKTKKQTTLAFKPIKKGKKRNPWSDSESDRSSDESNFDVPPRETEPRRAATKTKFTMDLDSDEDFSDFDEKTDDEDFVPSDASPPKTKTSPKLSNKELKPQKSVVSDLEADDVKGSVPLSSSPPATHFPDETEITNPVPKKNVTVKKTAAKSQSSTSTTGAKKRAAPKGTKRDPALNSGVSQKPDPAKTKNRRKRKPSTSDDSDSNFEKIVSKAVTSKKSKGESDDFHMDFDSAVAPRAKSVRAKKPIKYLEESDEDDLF

SMILES | inhibition [1] | inhibition [2] | inhibition [3] | inhibition [8] | IC50 [4] | IC50 [5] | IC50 [6] | IC50 [7] | Activity [9] | Activity [10]
Cc1ccc2c(NCc3ccccc3)nc(-c3cccs3)cc2c1 | 0% | 68.9% | 1.1% |  | > 50 µM | > 50 µM | 6.57 µM | 8.62 µM |  | 
Cc1ccc2c(N3CCCCC3)nc(-c3cccs3)cc2c1 |  |  | 1.1% | 0% |  |  |  |  |  | 
Nc1nc(-c2cccs2)cc2ccccc12 | 0% | 14.6% and 22.5% | 0% |  |  |  |  |  | Dose-dependent effect | Dose-dependent effect

Second part, led by results:

inhibition [1] | inhibition [2] | inhibition [3] | inhibition [8] | SMILES | IC50 [4] | IC50 [5] | IC50 [6] | IC50 [7] | Activity [9] | Activity [10]
59% and 59.6% |  | 0% | 0% | Cc1ccc2c(N3CCNCC3)nc(-c3cccs3)cc2c1 |  |  |  |  |  | 
0% | 42.9% and 48.1% | 0.5% and 1.8% |  | c1csc(-c2cc3ccccc3c(N3CCCCC3)n2)c1 |  |  |  |  |  | 
 |  | 0% | 0.6% and 4.8% | c1csc(-c2cc3ccccc3c(N3CCNCC3)n2)c1 |  |  |  |  |  | 
